ChEMBL document CHEMBL1165965, “Synthesis and structure-activity relationships of 1,2,3,4-tetrahydropyrido[2,3-b]pyrazines as potent and selective inhibitors of the anaplastic lymphoma kinase” (Bioorg Med Chem, 2010)

How the values were obtained:
[1] = target: Ribosomal protein S6 kinase alpha-6 (Homo sapiens) (UniProt Q9UK32); test: Inhibition of RPS6KA6 N-terminal domain1 at 1 uM
[2] = target: Serine/threonine-protein kinase 26 (Homo sapiens) (UniProt Q9P289); test: Inhibition of MST4 at 1 uM
[3] = target: Serine/threonine-protein kinase 38 (Homo sapiens) (UniProt Q15208); test: Inhibition of NDR1 at 1 uM
[4] = target: Vascular endothelial growth factor receptor 1 (Homo sapiens) (UniProt P17948); test: Inhibition of FLT1 at 1 uM
Summary of the method: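 Single-concentration screen on the Ambit KINOMEscan platform, run against a panel of 250–400 kinases. Per-kinase inhibition was also summarized as S(90), the fraction of kinases inhibited by more than 90%.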

[5] = target: Platelet-derived growth factor receptor beta (Homo sapiens) (UniProt P09619); test: Inhibition of PDGFRB at 1 uM
[6] = target: T1, Serine/threonine-protein kinase Nek5 (Homo sapiens) (UniProt Q6P3R8); test: Inhibition of NEK5 at 1 uM
T1 sequence (whole entry): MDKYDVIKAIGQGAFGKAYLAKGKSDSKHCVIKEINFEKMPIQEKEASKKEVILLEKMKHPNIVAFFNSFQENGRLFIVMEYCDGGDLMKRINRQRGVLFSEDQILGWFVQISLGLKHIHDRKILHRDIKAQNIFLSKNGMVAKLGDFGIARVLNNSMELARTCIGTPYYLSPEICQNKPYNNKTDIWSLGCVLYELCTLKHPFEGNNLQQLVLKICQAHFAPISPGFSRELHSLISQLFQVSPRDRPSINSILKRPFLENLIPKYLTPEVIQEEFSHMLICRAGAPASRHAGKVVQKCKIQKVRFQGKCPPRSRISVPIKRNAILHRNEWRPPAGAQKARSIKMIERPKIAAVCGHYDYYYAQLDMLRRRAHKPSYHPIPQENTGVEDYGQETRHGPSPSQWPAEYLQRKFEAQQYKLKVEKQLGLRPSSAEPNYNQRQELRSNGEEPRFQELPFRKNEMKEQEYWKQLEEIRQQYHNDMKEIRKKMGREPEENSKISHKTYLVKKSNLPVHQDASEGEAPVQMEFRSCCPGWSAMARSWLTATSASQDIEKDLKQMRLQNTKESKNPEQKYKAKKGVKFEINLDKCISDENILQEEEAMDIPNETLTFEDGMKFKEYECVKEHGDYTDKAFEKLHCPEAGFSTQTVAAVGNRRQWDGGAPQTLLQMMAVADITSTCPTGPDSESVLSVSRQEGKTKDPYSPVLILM

[7] = target: T2, Serine/threonine-protein kinase D1 (Homo sapiens) (UniProt Q15139); test: Inhibition of PRKD1 at 1 uM
T2 sequence (whole entry): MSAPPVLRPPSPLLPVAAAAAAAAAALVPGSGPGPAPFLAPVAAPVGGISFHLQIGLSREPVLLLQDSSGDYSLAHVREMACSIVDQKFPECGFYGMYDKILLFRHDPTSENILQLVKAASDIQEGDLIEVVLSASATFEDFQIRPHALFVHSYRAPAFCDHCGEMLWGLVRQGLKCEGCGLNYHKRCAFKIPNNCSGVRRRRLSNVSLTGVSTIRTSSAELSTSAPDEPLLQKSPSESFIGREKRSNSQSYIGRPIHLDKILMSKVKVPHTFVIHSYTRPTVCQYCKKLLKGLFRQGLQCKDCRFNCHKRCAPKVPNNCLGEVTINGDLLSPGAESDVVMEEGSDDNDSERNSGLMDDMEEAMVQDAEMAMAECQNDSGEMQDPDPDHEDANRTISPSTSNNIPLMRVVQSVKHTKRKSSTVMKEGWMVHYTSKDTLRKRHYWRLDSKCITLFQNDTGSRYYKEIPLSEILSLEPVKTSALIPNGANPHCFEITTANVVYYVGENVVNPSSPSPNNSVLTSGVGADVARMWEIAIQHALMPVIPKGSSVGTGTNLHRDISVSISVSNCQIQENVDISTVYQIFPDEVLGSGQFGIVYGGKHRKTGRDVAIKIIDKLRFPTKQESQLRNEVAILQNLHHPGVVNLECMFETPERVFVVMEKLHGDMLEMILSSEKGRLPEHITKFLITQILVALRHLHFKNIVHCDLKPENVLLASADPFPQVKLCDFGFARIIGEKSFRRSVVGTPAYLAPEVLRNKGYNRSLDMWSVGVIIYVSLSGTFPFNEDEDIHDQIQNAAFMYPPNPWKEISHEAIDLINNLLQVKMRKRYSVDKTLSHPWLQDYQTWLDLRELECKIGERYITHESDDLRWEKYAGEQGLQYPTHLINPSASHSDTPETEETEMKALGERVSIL

[8] = target: T3, Serine/threonine-protein kinase D3 (Homo sapiens) (UniProt O94806); test: Inhibition of PRKD3 at 1 uM
T3 sequence (whole entry): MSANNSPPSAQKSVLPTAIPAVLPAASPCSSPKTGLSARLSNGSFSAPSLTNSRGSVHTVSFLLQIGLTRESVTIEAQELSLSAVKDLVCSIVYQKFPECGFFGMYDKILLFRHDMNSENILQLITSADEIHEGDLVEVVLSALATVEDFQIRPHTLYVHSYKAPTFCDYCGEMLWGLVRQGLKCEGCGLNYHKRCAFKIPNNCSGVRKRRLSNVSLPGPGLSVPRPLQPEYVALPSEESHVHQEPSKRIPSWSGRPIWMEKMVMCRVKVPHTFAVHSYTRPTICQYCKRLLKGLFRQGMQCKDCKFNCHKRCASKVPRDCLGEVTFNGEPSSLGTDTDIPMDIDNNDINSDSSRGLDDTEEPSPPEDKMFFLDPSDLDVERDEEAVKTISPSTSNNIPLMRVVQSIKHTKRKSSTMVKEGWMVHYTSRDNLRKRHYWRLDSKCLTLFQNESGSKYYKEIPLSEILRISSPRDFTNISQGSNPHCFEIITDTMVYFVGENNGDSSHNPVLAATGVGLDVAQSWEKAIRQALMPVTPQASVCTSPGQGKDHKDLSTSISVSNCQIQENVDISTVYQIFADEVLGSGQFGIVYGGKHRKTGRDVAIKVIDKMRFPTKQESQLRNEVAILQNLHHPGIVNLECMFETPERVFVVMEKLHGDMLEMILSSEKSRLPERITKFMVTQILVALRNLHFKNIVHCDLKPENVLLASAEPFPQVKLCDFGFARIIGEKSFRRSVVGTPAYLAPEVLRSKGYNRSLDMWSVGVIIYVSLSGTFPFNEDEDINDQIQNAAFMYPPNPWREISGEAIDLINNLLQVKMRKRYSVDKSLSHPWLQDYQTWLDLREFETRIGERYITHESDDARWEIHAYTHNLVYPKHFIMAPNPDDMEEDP

[9] = target: Dual specificity protein kinase CLK1 (Homo sapiens) (UniProt P49759); test: Inhibition of CLK1 at 1 uM
Summary of the method: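 Ambit KINOMEscan screen at a single concentration across a 250–400 kinase panel, recorded as percent inhibition. Selectivity was expressed as S(90), the fraction of kinases inhibited >90%.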

Sequence of Dual specificity protein kinase CLK1 (Homo sapiens) (P49759 whole entry, looked up): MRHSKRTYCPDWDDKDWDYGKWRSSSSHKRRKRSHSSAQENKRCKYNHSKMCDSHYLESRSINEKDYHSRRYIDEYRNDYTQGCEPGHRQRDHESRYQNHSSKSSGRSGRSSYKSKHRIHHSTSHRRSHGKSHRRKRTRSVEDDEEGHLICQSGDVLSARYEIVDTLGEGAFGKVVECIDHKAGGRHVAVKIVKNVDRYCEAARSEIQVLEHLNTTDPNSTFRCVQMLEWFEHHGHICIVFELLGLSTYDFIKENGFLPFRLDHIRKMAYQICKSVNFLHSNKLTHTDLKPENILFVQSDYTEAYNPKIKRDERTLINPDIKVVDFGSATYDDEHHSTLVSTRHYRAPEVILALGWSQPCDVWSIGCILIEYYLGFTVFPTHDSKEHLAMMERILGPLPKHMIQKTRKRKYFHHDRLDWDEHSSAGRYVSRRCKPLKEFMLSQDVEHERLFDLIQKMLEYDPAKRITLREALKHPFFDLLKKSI
Sequence of Vascular endothelial growth factor receptor 1 (Homo sapiens) (P17948 whole entry): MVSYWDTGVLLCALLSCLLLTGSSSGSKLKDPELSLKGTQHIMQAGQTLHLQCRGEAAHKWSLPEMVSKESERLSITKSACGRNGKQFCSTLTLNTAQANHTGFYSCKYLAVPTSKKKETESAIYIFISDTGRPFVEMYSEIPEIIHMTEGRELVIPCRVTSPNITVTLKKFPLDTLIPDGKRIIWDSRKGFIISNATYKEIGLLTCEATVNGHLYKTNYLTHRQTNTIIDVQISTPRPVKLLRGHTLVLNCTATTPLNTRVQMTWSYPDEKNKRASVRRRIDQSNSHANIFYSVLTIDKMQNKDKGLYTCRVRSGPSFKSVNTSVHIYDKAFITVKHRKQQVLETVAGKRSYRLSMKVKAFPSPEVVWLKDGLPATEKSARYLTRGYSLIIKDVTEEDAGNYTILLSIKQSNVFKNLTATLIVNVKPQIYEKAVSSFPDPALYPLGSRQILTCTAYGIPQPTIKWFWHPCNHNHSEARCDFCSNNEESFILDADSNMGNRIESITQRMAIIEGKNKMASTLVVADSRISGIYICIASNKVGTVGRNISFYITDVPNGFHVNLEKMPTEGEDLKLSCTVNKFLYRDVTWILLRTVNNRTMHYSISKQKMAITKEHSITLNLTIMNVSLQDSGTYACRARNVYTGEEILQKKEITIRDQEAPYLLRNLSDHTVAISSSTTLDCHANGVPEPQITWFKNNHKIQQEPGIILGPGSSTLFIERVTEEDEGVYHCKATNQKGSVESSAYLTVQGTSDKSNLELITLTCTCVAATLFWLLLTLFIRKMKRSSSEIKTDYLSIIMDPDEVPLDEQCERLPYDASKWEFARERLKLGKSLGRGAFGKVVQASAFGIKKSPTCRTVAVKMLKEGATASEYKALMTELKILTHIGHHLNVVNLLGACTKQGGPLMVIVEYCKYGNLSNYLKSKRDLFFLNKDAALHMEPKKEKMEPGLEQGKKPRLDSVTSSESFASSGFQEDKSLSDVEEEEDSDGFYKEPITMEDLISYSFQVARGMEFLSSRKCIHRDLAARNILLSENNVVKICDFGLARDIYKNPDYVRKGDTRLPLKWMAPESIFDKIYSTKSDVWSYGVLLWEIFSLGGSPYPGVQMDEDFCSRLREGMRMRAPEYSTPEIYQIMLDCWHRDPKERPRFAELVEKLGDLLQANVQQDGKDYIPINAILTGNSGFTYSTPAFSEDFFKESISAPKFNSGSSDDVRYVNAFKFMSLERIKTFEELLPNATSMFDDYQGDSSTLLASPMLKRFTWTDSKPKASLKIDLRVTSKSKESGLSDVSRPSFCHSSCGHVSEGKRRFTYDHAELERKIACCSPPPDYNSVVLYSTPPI
Sequence of Platelet-derived growth factor receptor beta (Homo sapiens) (P09619 whole entry): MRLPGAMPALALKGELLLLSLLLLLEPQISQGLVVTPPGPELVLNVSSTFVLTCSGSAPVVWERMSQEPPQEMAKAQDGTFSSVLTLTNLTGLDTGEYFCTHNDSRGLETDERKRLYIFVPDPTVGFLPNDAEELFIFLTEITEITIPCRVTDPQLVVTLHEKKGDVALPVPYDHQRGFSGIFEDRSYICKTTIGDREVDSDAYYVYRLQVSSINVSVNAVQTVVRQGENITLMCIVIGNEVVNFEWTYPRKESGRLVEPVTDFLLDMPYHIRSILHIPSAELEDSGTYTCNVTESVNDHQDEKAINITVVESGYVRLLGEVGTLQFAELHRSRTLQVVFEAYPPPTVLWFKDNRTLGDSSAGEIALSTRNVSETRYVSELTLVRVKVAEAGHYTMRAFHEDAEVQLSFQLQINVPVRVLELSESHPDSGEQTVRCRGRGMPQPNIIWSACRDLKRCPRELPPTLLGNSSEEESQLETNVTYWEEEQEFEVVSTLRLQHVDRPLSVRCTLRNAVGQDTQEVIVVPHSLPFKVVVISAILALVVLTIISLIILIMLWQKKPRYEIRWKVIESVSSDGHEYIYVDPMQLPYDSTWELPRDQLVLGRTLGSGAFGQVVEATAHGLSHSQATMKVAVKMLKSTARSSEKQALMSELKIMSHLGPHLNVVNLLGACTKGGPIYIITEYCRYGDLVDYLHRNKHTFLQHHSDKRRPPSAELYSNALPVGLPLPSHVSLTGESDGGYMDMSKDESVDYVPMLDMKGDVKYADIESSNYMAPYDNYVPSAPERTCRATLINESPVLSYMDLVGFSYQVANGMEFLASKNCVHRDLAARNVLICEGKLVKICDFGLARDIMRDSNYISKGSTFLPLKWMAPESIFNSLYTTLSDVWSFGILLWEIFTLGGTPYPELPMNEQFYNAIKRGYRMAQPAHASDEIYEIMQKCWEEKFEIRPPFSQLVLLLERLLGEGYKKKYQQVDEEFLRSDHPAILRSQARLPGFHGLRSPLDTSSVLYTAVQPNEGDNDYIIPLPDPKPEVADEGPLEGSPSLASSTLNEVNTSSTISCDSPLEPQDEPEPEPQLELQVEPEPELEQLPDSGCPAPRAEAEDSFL
Sequence of Ribosomal protein S6 kinase alpha-6 (Homo sapiens) (Q9UK32 whole entry, the tested form may be a part): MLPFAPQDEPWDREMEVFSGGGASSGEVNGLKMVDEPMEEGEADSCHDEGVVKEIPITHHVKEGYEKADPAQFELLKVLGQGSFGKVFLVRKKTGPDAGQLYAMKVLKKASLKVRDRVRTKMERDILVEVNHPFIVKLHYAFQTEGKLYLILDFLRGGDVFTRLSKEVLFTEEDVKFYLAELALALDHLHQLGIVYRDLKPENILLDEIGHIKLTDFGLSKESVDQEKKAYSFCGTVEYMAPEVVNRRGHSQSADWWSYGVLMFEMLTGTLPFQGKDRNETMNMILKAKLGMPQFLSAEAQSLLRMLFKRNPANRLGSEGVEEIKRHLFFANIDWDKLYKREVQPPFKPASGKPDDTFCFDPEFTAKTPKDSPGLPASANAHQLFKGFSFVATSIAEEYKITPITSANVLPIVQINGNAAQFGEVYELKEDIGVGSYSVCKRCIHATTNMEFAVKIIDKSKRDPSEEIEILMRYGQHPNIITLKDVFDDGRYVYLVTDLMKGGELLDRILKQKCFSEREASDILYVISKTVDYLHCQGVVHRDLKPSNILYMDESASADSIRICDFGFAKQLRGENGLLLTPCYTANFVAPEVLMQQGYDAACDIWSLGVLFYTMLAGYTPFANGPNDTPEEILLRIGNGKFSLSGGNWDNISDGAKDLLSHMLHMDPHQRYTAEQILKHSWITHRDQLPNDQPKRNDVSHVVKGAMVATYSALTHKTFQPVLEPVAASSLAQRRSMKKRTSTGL
Sequence of Serine/threonine-protein kinase 38 (Homo sapiens) (Q15208 2-465 limits assumed): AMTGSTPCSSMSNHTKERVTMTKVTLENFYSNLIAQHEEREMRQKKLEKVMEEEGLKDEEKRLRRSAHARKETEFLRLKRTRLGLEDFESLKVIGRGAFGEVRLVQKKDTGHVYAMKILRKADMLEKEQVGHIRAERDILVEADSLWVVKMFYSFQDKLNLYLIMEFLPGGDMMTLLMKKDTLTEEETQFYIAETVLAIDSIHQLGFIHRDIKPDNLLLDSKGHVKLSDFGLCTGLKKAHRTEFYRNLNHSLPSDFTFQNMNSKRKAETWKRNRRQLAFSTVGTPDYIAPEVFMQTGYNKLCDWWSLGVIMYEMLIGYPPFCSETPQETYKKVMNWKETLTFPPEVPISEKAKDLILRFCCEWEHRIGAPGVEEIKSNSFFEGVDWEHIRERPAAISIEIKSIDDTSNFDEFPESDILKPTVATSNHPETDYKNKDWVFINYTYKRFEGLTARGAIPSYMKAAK
Sequence of Serine/threonine-protein kinase 26 (Homo sapiens) (Q9P289 2-416 limits assumed): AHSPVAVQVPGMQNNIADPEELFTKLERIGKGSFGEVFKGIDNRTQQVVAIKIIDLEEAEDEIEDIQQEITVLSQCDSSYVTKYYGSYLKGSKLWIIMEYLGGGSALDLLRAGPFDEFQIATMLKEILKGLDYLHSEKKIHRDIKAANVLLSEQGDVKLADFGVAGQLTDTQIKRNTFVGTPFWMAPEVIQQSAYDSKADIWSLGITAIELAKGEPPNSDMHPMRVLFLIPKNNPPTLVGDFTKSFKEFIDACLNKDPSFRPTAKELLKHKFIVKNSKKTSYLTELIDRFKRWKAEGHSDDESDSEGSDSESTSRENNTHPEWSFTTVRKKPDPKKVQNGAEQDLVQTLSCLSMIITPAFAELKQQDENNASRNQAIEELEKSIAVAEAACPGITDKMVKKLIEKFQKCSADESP

Compound | inhibition [1] | inhibition [2] | inhibition [3] | inhibition [4] | inhibition [5] | inhibition [6] | inhibition [7] | inhibition [8] | inhibition [9]
O=C(c1ccc(-c2cnc3c(c2)N(Cc2cc(Cl)ccc2C(F)(F)F)CCN3)cc1)N1CCC(N2CCCC2)CC1 | < 50% | < 50% |  | < 50% | 76.4% |  |  |  | < 50%
O=C(c1ccc(-c2cnc3c(c2)N(Cc2cc(Cl)ccc2C(F)(F)F)CCN3)cc1)N1CCCCC1 | < 50% | < 50% |  | < 50% | < 50% |  |  |  | < 50%
COC1CCN(C(=O)c2ccc(-c3cnc4c(c3)N(Cc3cc(Cl)ccc3C(F)(F)F)CCN4)cc2)CC1 | < 50% | < 50% |  | < 50% | < 50% |  |  |  | < 50%
O=C(O)c1ccc(-c2cnc3c(c2)N(Cc2cc(Cl)ccc2C(F)(F)F)CCN3)cc1 | < 50% | < 50% |  | < 50% | < 50% |  |  |  | < 50%
FC(F)(F)c1ccc(Cl)cc1CN1CCNc2ncc(-c3ccnc(N4CCNCC4)c3)cc21 | < 50% | < 50% | < 50% | < 50% | 92% | < 50% | < 50% | < 50% | < 50%

Further lines, results first:

inhibition [1] | inhibition [2] | inhibition [3] | inhibition [4] | inhibition [5] | inhibition [6] | inhibition [7] | inhibition [8] | inhibition [9] | Compound
< 50% | < 50% | < 50% | < 50% | < 50% | < 50% | 67% | < 50% | < 50% | CN1CCN(c2ccc(-c3cnc4c(c3)N(Cc3cc(F)ccc3F)CCN4)cn2)CC1
< 50% | < 50% | < 50% | < 50% | < 50% | < 50% | 67% | < 50% | < 50% | CN1CCN(c2ccc(-c3cnc4c(c3)N(Cc3c(F)ccc(F)c3Cl)CCN4)cn2)CC1
< 50% | < 50% | < 50% | < 50% | < 50% | < 50% | < 50% | < 50% | < 50% | CC(=O)N1CCN(c2cc(-c3cnc4c(c3)N(Cc3cc(Cl)ccc3C(F)(F)F)CCN4)ccn2)CC1
< 50% | < 50% | < 50% | < 50% | < 50% | < 50% | < 50% | < 50% | < 50% | CN1CCN(c2ccc(-c3cnc4c(c3)N(Cc3cc(Cl)ccc3C(F)(F)F)CCN4)cn2)CC1
< 50% | < 50% | < 50% | < 50% | < 50% | < 50% | < 50% | < 50% | < 50% | CN1CCN(c2ccc(-c3cnc4c(c3)N(Cc3cc(Cl)ccc3Cl)CCN4)cn2)CC1
